Assay results reported in PMC2933425 (Journal of medicinal chemistry, 2010).
Where two headings read alike, the source gives them in different places. Marks after values point to notes of the source that are not given here.

Experiments:
[1] = Photophysical measurements; format: physicochemical; conditions: for Qy(0,0) absorption fwhm / Qy(0,0) absorption λ / Qy(0,0) fluorescence fwhm / Qy(0,0) fluorescence λ: aerated methanol; for Θ f (fluorescence quantum yield) / τS (lifetime of the lowest singlet excited state): Ar-purged methanol; for τS (lifetime of the lowest singlet excited state): fluorescence detection; for Φisc (triplet-excited-state quantum yield, measured directly): Ar-purged solutions; for kic (rate constant for internal conversion of the lowest singlet excited state to the ground state): printed as (x ns)^−1, from Φisc, Φf and τS
[2] = tested on: HeLa cells; assay: Cellular uptake into HeLa cells; format: cell-based, human; conditions: 24 h, highest concentration (20.5 μM)
How it was run: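 HeLa cells in RPMI with 10% heat-inactivated FBS, seeded at 5000/well and grown 24 h, then exposed 24 h to test compound diluted in complete medium. Cells rinsed with warm PBS, lysed in SOLVABLE 2 h at 37 °C. Lysate fluorescence read at ex 402/em 730 nm against per-compound calibration curves in SOLVABLE. Protein by BCA with BSA standards. Expressed as nmol per mg protein; three experiments.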

[3] = tested on: HeLa human cervical cancer cells; assay: In vitro PDT toxicity on HeLa cells after illumination; format: cell-based; conditions: for LD50: 24 h; for phototoxicity per unit uptake (in words) / incubation period needed to exert PDT toxicity (time-course) / LD50 (least active compounds): HeLa; for phototoxicity per unit uptake (in words): normalized to the same uptake level; for incubation period needed to exert PDT toxicity (time-course): 0.5 μM, various incubation times, 10 J/cm^2 of 732 nm light; for LD50 (least active compounds): 10 J/cm^2 of 732 nm laser
[4] = tested on: HeLa cells; format: cell-based, human; conditions: 1 μM bacteriochlorin, 24 h
How it was run: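 HeLa cells in 35 mm dishes, attached overnight, then given 1 μM test compound in complete medium for 24 h. After a PBS wash, 5 μg/mL LysoTracker green DND-26, MitoTracker green FM or ER-Tracker green was added for 30 min at 37 °C. Cells were washed again and imaged 5–10 min later by confocal microscopy: 488 nm argon excitation, probe emission 515 ± 10 nm, compound emission >580 nm, 63× water lens. Red/green overlays scored for overlap.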

[5] = tested on: HeLa human cervical cancer cells; assay: Dark toxicity on HeLa cells; conditions: no light, at 10 μM
[6] = tested on: HeLa human cervical cancer cells; conditions: 24 h, 10 μM
[7] = cited from earlier work
[8] = Ar-purged 2-methyltetrahydrofuran
[9] = freeze–pump–thaw degassed methanol

Structure (SMILES) | uptake level (in words) [2] | Qy(0,0) absorption fwhm [1] [nm] | Qy(0,0) absorption λ [1] [nm] | LD50 [3] [nM] | τT (lifetime of the lowest triplet excited state) [1, 8] [μs] | Θ f (fluorescence quantum yield) [1] | τS (lifetime of the lowest singlet excited state) [1] [ns] | Qy(0,0) fluorescence fwhm [1] [nm] | Qy(0,0) fluorescence λ [1] [nm] | phototoxicity per unit uptake (in words) [3] | further results
CC1(C)Cc2cc3ccc(cc4nc(cc5ccc(cc1n2)[nH]5)CC4(C)C)[nH]3 [8,8,18,18-tetramethylbacteriochlorin, reference compound] | – | – | – | – | – | – | – | – | – | – | Φf of fluorescence standard ([1]; Ar-purged toluene, Soret and Qx excitation): 0.125
COCCOCCOCCOCCNCc1cc(CNCCOCCOCCOCCOC)cc(-c2c3nc(cc4[nH]c(cc4-c4ccc(C)cc4)c(OC)c4nc(cc5[nH]c2cc5-c2ccc(C)cc2)C(C)(C)C4)C(C)(C)C3)c1 [Compound 1] | Low to intermediate uptake | 21 | 732 | 500 | – | – | – | – | – | – | –
CC1(C)Cc2cc3[nH]c(cc4nc(cc5[nH]c(cc1n2)cc5-c1cc(OCCO)cc(OCCO)c1)CC4(C)C)cc3-c1cc(OCCO)cc(OCCO)c1 [Compound 3] | – | 19 | 732 | – | 159 | 0.15 | 3.0 | 24 | 738 | high values | –
CC1(C)Cc2cc3[nH]c(cc4nc(cc5[nH]c(cc1n2)cc5-c1cc(O)cc(O)c1)CC4(C)C)cc3-c1cc(O)cc(O)c1 [Compound 4] | – | 21 | 732 | – | 190 | 0.12 | 3.7 | 26 | 737 | high values | Φisc (triplet-excited-state quantum yield, measured directly) [1]: 0.41; kic (rate constant for internal conversion of the lowest singlet excited state to the ground state) [1]: 7.7 (ns)^−1; incubation period needed to exert PDT toxicity (time-course) [3]: most rapid toxicity; overlap with endoplasmic reticulum probe (ER-Tracker) [4]: high degree of localization
CC1(C)Cc2cc3[nH]c(cc4nc(cc5[nH]c(cc1n2)cc5C#CC[N+](C)(C)C)CC4(C)C)cc3C#CC[N+](C)(C)C.[Cl-].[Cl-] [Compound 5] | Intermediate uptake levels | 16 | 749 | – | – | 0.11 | 3.8 | 22 | 754 | much lower values | τT (lifetime of the lowest triplet excited state) [1, 9]: 104 ^k μs; LD50 (least active compounds) [3]: > 1 µM; dark toxicity level [5]: ~50%
CC1(C)Cc2cc3[nH]c(cc4nc(cc5[nH]c(cc1n2)cc5CN(CCO)CCO)CC4(C)C)cc3CN(CCO)CCO [Compound 6] | Intermediate uptake levels | 18 | 718 | – | 190 | 0.095 | 3.8 | 23 | 724 | high values | dark toxicity level [6]: ~50%; overlap with endoplasmic reticulum probe (ER-Tracker) [4]: good overlap
CC1(C)Cc2cc3[nH]c(cc4nc(cc5[nH]c(cc1n2)cc5C(=O)O)CC4(C)C)cc3C(=O)O [Compound 7] | lowest uptake | 26 | 734 | 4000 | 70 | 0.077 | 3.7 | 19 | 742 | – | LD50 (least active compounds) [3]: > 1 µM
CC1(C)Cc2cc3[nH]c(cc4nc(cc5[nH]c(cc1n2)cc5C(=O)NCCN)CC4(C)C)cc3C(=O)NCCN [Compound 8] | Intermediate uptake levels | 23 | 742 | 3000 | – | 0.13 | 4.0 | 25 | 750 | much lower values | τT (lifetime of the lowest triplet excited state) [1, 9]: 77 ^k μs; incubation period needed to exert PDT toxicity (time-course) [3]: longest incubation times; LD50 (least active compounds) [3]: > 1 µM; overlap with endoplasmic reticulum probe (ER-Tracker) [4]: hardly any overlap
CC1(C)Cc2cc3[nH]c(cc4nc(cc5[nH]c(cc1n2)cc5C(=O)N(CCN)CCN)CC4(C)C)cc3C(=O)N(CCN)CCN [Compound 9] | low uptake | 19 | 729 | 800 | – | 0.12 | 3.5 | 24 | 735 | much lower values | Φisc (triplet-excited-state quantum yield, measured directly) [1]: 0.57; τT (lifetime of the lowest triplet excited state) ([1]; freeze–pump–thaw degassed ethanol): 54 ^l μs; kic (rate constant for internal conversion of the lowest singlet excited state to the ground state) [1]: 11.4 (ns)^−1
CC1(C)Cc2cc3[nH]c(cc4nc(cc5[nH]c(cc1n2)cc5C(=O)N1CC[N+](C)(C)CC1)CC4(C)C)cc3C(=O)N1CC[N+](C)(C)CC1.[Cl-].[Cl-] [Compound 10] | low uptake | 21 | 731 | – | – | 0.12 | 3.8 | 28 | 740 | much lower values | τT (lifetime of the lowest triplet excited state) [1, 9]: 100 ^k μs
CC1(C)Cc2cc3[nH]c(cc4nc(cc5[nH]c(cc1n2)cc5C(=O)/C=C/c1cc(O)cc(O)c1)CC4(C)C)cc3C(=O)/C=C/c1cc(O)cc(O)c1 [Compound 11] | low uptake | 35 | 781 | 200 | 78 | 0.021 | 3.4 | 40 | 800 | – | –
COCCN(CCOC)C(=O)c1cc2cc3nc(cc4[nH]c(cc5nc(cc1[nH]2)CC5(C)C)cc4C(=O)N(CCOC)CCOC)CC3(C)C [Compound 12] | highest uptake | 20 | 727 | – | 105 | 0.10 | 3.3 | 27 | 733 | high values | –
CC[C@H]1c2cc3[nH]c4c(c3C)C(=O)[C@H](C(=O)OC)c4c3nc(cc4[nH]c(cc(n2)[C@@H]1C)c(C(C)=O)c4C)[C@@H](C)[C@@H]3CCC(=O)OC/C=C(\C)CCC[C@H](C)CCC[C@H](C)CCCC(C)C [bacteriopheophytin a] | – | – | – | – | – | – | – | – | – | – | yield of the lowest triplet excited state [7]: 0.54
C1=Cc2nc1c(-c1ccccc1)c1nc(c(-c3ccccc3)c3ccc([nH]3)c(-c3ccccc3)c3ccc([nH]3)c2-c2ccccc2)C=C1 [free base tetraphenylporphyrin, tetraphenylporphyrin] | – | – | – | – | – | – | – | – | – | – | Φf of fluorescence standard ([7]; in toluene ref 33): 0.090
